Key:
[1] = target: Dihydroorotate dehydrogenase (quinone), mitochondrial (Homo sapiens, UniProt Q02127); test: Inhibition of human recombinant N-terminal GST-tagged DHODH (31 to 395 residues) expressed in Escherichia coli BL21(DE3) using DHO as substrate preincubated for 5 mins followed by substrate addition and measured for 5 mins by DCPI dye-based assay
Outline: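 GST-fused enzyme from E. coli, glutathione-affinity purified. Pre-incubated 5 min at 37°C in Tris buffer pH 8.0 with 100 μM coenzyme Q10, 50 μM DCIP and compounds (0.1% DMSO final). Started with 500 μM DHO; DCIP reduction followed at 650 nm over the first 5 min. IC50 is mean ± SE of three experiments.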

[2] = Dissociation constant, pKa of the compound by potentiometric analysis; format: physicochemical
[3] = target: T1, Dihydroorotate dehydrogenase (Plasmodium falciparum, UniProt Q54A96); test: Inhibition of Plasmodium falciparum recombinant N-terminal His6-tagged DHODH (159-569 residues) expressed in Escherichia coli BL21(DE3) using DHO as substrate measured every min for 5 mins by DCPI dye-based photometric analysis
T1 sequence (Q54A96 whole entry): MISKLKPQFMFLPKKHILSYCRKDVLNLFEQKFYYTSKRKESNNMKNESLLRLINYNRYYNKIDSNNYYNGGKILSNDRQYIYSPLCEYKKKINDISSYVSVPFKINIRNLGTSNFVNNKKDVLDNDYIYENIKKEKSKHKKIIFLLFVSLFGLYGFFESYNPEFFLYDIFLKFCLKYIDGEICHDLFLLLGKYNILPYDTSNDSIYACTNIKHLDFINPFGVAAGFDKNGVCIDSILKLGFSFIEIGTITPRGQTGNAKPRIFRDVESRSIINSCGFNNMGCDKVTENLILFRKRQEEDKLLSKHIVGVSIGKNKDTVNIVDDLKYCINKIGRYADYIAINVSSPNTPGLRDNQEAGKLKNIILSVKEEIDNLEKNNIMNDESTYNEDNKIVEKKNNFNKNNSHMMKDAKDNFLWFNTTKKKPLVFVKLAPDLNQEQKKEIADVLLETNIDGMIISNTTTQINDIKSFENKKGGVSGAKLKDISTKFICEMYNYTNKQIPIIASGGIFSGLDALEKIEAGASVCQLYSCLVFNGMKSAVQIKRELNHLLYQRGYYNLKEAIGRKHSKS
Outline: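 N-terminally truncated recombinant enzyme, His-tag IMAC then size exclusion purified, in 50 mM Tris/HCl pH 7.8, 150 mM KCl, 0.1% Triton X-100 with 60 μM DCIP and 20 μM decylubiquinone. Started with 200 μM DHO; initial rate from DCIP absorbance at 600 nm over the first 5 min. IC50 is mean ± SE of three experiments.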

[4] = Cytotoxicity against African green monkey COS7 cells after 48 hrs by MTT assay; format: cell-based; settings: chlorocebus aethiops, COS-7 cells
Outline: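 COS-7 cells in DMEM with 10% heat-inactivated FBS and gentamicin, 37°C, 5% CO2. Seeded at 10⁴ cells/well and left 16 h to adhere. Compounds added at several concentrations for 48 h. MTT added for 4 h, formazan dissolved in acidified Triton/isopropanol, OD read at 570 nm. CC50 from viability relative to control, given with 95% confidence interval of the fit.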

[5] = system: Plasmodium falciparum; test: Anti-plasmodial activity against synchronized ring stage Plasmodium falciparum 3D7 infected in human erythrocytes assessed as reduction in parasitemia after 48 hrs by Sybr Green I dye-based flow cytometric analysis; format: functional, organism-based; settings: 3D7, 48 h
Outline: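 Parasites kept in O+ human erythrocytes in RPMI 1640 with HEPES pH 7.3, glutamine, glucose, gentamicin, 0.5mM hypoxanthine and 10% human serum, 4% hematocrit, 37°C in 1% O2/5% CO2. Sorbitol-synchronized rings; 1:2 serial dilutions from 300µM at 2% hematocrit, 1-2% parasitemia, 48h. SybrGreen I flow cytometry; triplicate points fitted to log[I] vs response for EC50.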

[6] = Selectivity ratio of IC50 for human recombinant DHODH to IC50 for Plasmodium falciparum recombinant DHODH

Dihydroorotate dehydrogenase (quinone), mitochondrial, sequence (Q02127 whole entry, the tested form may be a part): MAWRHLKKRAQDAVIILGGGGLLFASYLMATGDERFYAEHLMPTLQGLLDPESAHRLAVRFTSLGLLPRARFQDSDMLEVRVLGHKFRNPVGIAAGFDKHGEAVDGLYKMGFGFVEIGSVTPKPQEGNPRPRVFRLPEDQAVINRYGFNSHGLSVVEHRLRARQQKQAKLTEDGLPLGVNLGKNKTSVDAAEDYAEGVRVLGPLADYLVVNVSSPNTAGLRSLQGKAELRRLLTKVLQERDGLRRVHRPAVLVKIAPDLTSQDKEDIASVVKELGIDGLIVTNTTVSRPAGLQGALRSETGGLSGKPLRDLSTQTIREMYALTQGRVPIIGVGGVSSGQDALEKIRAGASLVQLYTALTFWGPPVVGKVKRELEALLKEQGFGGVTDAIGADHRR

SMILES | IC50 [1] | pKa [2] | IC50 [3] | EC50 [5] | Ratio IC50 [6] | CC50 at 48 h [4]
O=C(NCC(c1ccccc1)c1ccccc1)c1nsnc1O | > 200 µM | 3.72 | 12 µM | 35.9 µM |  | 190 µM
O=C(NCc1ccccc1)c1nsnc1O | > 200 µM | 3.69 | 35 µM |  | > 6 | 
Cn1nc(O)c(C(=O)O)c1CNc1ccccc1 | > 250 µM |  | 16 µM |  | > 16 | 
CN(Cc1c(C(=O)O)c(O)nn1C)c1ccccc1 | > 250 µM |  | 23 µM |  | > 10 | 
Cn1nc(O)c(C(N)=O)c1COc1ccccc1 |  |  | > 250 µM |  |  | 
Cn1nc(O)c(C(=O)O)c1COc1ccc(C(F)(F)F)cc1 | ≥ 200 µM |  | 5.3 µM | 26.7 µM |  | 152 µM
Cc1c(C(=O)NCC(c2ccccc2)c2ccccc2)c(O)nn1C |  | 6.54 | > 250 µM |  |  | 

More lines, main results first:

IC50 [1] | pKa [2] | IC50 [3] | EC50 [5] | Ratio IC50 [6] | SMILES | CC50 at 48 h [4]
 | 6.42 | > 250 µM |  |  | Cn1cc(C(=O)NCC(c2ccccc2)c2ccccc2)c(O)n1 | 
> 250 µM |  | 25 µM |  | > 10 | Cn1nc(O)c(C(=O)O)c1CSc1ccccc1 | 
 |  | > 250 µM |  |  | Cn1nc(OCc2ccccc2)c(C(=O)O)c1COc1ccccc1 | 
 |  | > 250 µM |  |  | Cn1nc(OCC2CC2)c(C(=O)O)c1COc1ccccc1 | 
 |  | > 250 µM |  |  | CCOC(=O)c1c(O)nn(C)c1COc1ccccc1 | 
> 200 µM | 3.33 | 75 µM |  | > 3 | O=C(NCC(c1ccccc1)c1ccccc1)c1nonc1O | 
≥ 200 µM |  | 2.8 µM | 40.7 µM |  | Cn1nc(O)c(C(=O)O)c1COc1cccc(C(F)(F)F)c1 | 167 µM
 |  | > 250 µM |  |  | CCOc1nn(C)c(COc2ccccc2)c1C(=O)O | 
> 250 µM |  | 19 µM |  | > 13 | Cn1nc(O)c(C(=O)O)c1COc1ccccc1 | 
